Experimental data: ChEMBL document CHEMBL3525900, “Pharmacokinetics, distribution, and metabolism of [14C]sunitinib in rats, monkeys, and humans” (Drug Metab Dispos, 2012)

Assays:
Blood [1] = test: Drug concentration in male albino rat blood assessed as radioactivity per gram of tissue at 20 mg/kg administered as single dose via gastric gavage measured after 6 hrs by autoradiographic analysis; assay type: ADME, organism-based; design: dose 20 mg/kg, dosed compound name [14C]Sunitinib; conditions: in vivo, po
Blood [2] = test: Drug concentration in female Lister Hooded pigmented rat blood assessed as radioactivity per gram of tissue at 20 mg/kg administered as single dose via gastric gavage measured after 24 hrs by autoradiographic analysis; assay type: ADME, organism-based; design: dose 20 mg/kg, dosed compound name [14C]Sunitinib; conditions: in vivo, po
Summary of the method: (§1)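 Lister Hooded (pigmented) rats, ca 7-8 weeks old, acclimated 7 days, given [14C]sunitinib L-malate by gastric gavage at 20 mg/kg (15 mg freebase/kg, 100 µCi/kg). One male and one female killed by CO2 at 24, 72, 168 and 336 h. Carcasses frozen in solid CO2/hexane and embedded in frozen cellulose. 30 µm sagittal cryosections were freeze-dried. Tissue radioactivity measured by quantitative whole-body autoradiography against calibration standards, with background subtracted.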

Liver [3] = test: Drug concentration in male albino rat liver assessed as radioactivity per gram of tissue at 20 mg/kg administered as single dose via gastric gavage measured after 72 hrs by autoradiographic analysis; assay type: ADME, organism-based; design: dose 20 mg/kg, dosed compound name [14C]Sunitinib; conditions: in vivo, po
Adrenal [4] = test: Drug concentration in male Lister Hooded pigmented rat adrenal assessed as radioactivity per gram of tissue at 20 mg/kg administered as single dose via gastric gavage measured after 24 hrs by autoradiographic analysis; assay type: ADME, organism-based; design: dose 20 mg/kg, dosed compound name [14C]Sunitinib; conditions: in vivo, po
Spleen = test: Drug concentration in female albino rat spleen assessed as radioactivity per gram of tissue at 20 mg/kg administered as single dose via gastric gavage measured after 6 hrs by autoradiographic analysis; assay type: ADME, organism-based; design: dose 20 mg/kg, dosed compound name [14C]Sunitinib; conditions: in vivo, po
[5] = Drug concentration in male Lister Hooded pigmented rat uveal tract assessed as radioactivity per gram of tissue at 20 mg/kg administered as single dose via gastric gavage measured after 24 hrs by autoradiographic analysis; assay type: ADME, organism-based; design: dose 20 mg/kg, dosed compound name [14C]Sunitinib; conditions: in vivo, po
[6] = Drug concentration in male albino rat preputial gland assessed as radioactivity per gram of tissue at 20 mg/kg administered as single dose via gastric gavage measured after 72 hrs by autoradiographic analysis; assay type: ADME, organism-based; design: dose 20 mg/kg, dosed compound name [14C]Sunitinib; conditions: in vivo, po
[7] = Drug concentration in male albino rat testis assessed as radioactivity per gram of tissue at 20 mg/kg administered as single dose via gastric gavage measured after 24 hrs by autoradiographic analysis; assay type: ADME, organism-based; design: dose 20 mg/kg, dosed compound name [14C]Sunitinib; conditions: in vivo, po
[8] = Drug concentration in male albino rat lymph node assessed as radioactivity per gram of tissue at 20 mg/kg administered as single dose via gastric gavage measured after 6 hrs by autoradiographic analysis; assay type: ADME, organism-based; design: dose 20 mg/kg, dosed compound name [14C]Sunitinib; conditions: in vivo, po
Large intestine = test: Drug concentration in male albino rat large intestine assessed as radioactivity per gram of tissue at 20 mg/kg administered as single dose via gastric gavage measured after 24 hrs by autoradiographic analysis; assay type: ADME, organism-based; design: dose 20 mg/kg, dosed compound name [14C]Sunitinib; conditions: in vivo, po
Adrenal [9] = test: Drug concentration in female Lister Hooded pigmented rat adrenal assessed as radioactivity per gram of tissue at 20 mg/kg administered as single dose via gastric gavage measured after 336 hrs by autoradiographic analysis; assay type: ADME, organism-based; design: dose 20 mg/kg, dosed compound name [14C]Sunitinib; conditions: in vivo, po; summary of the method: as §1
Harderian gland = test: Drug concentration in female albino rat harderian gland assessed as radioactivity per gram of tissue at 20 mg/kg administered as single dose via gastric gavage measured after 6 hrs by autoradiographic analysis; assay type: ADME, organism-based; design: dose 20 mg/kg, dosed compound name [14C]Sunitinib; conditions: in vivo, po
Summary of the method: (§2)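 Sprague Dawley albino rats, ca 7-8 weeks old, dosed once by gastric gavage with [14C]sunitinib L-malate (15 mg freebase/kg, 100 µCi/kg). One male and one female killed by CO2 at 3, 6, 24, 72 and 168 h. Carcasses frozen in solid CO2/hexane, embedded and cut into 30 µm sagittal sections, then freeze-dried. Radioactivity quantified by whole-body autoradiography against standards by regression, background subtracted.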

[10] = Drug concentration in female albino rat lachrymal gland assessed as radioactivity per gram of tissue at 20 mg/kg administered as single dose via gastric gavage measured after 72 hrs by autoradiographic analysis; assay type: ADME, organism-based; design: dose 20 mg/kg, dosed compound name [14C]Sunitinib; conditions: in vivo, po; summary of the method: as §2
[11] = Drug concentration in male albino rat thyroid gland assessed as radioactivity per gram of tissue at 20 mg/kg administered as single dose via gastric gavage measured after 72 hrs by autoradiographic analysis; assay type: ADME, organism-based; design: dose 20 mg/kg, dosed compound name [14C]Sunitinib; conditions: in vivo, po
[12] = Drug concentration in male Lister Hooded pigmented rat pituitary gland assessed as radioactivity per gram of tissue at 20 mg/kg administered as single dose via gastric gavage measured after 24 hrs by autoradiographic analysis; assay type: ADME, organism-based; design: dose 20 mg/kg, dosed compound name [14C]Sunitinib; conditions: in vivo, po
Liver [13] = test: Drug concentration in male albino rat liver assessed as radioactivity per gram of tissue at 20 mg/kg administered as single dose via gastric gavage measured after 6 hrs by autoradiographic analysis; assay type: ADME, organism-based; design: dose 20 mg/kg, dosed compound name [14C]Sunitinib; conditions: in vivo, po
Homo sapiens = test: Total drug recovery in human at 50 mg, po administered as single dose during 0 to 504 hrs by liquid scintillation counting; assay type: ADME, organism-based; design: dosed compound name [14C]Sunitinib; conditions: in vivo
Rattus norvegicus = test: Tmax as total radioactivity in female Sprague-Dawley rat plasma at 15 mg/kg, po administered as single dose by LC/MS/MS analysis; assay type: ADME, organism-based; design: dose 15 mg/kg, dosed compound name [14C]Sunitinib, route oral; conditions: in vivo
[14] = Drug concentration in male albino rat skeletal muscle assessed as radioactivity per gram of tissue at 20 mg/kg administered as single dose via gastric gavage measured after 6 hrs by autoradiographic analysis; assay type: ADME, organism-based; design: dose 20 mg/kg, dosed compound name [14C]Sunitinib; conditions: in vivo, po
[15] = Drug concentration in female albino rat preputial gland assessed as radioactivity per gram of tissue at 20 mg/kg administered as single dose via gastric gavage measured after 72 hrs by autoradiographic analysis; assay type: ADME, organism-based; design: dose 20 mg/kg, dosed compound name [14C]Sunitinib; conditions: in vivo, po; summary of the method: as §2
[16] = Drug concentration in male Lister Hooded pigmented rat preputial gland assessed as radioactivity per gram of tissue at 20 mg/kg administered as single dose via gastric gavage measured after 72 hrs by autoradiographic analysis; assay type: ADME, organism-based; design: dose 20 mg/kg, dosed compound name [14C]Sunitinib; conditions: in vivo, po
[17] = Drug concentration in male albino rat testis assessed as radioactivity per gram of tissue at 20 mg/kg administered as single dose via gastric gavage measured after 3 hrs by autoradiographic analysis; assay type: ADME, organism-based; design: dose 20 mg/kg, dosed compound name [14C]Sunitinib; conditions: in vivo, po
Adrenal [18] = test: Drug concentration in female Lister Hooded pigmented rat adrenal assessed as radioactivity per gram of tissue at 20 mg/kg administered as single dose via gastric gavage measured after 24 hrs by autoradiographic analysis; assay type: ADME, organism-based; design: dose 20 mg/kg, dosed compound name [14C]Sunitinib; conditions: in vivo, po
Summary of the method: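 Pigmented Lister Hooded rats, 7-8 weeks old, received [14C]sunitinib L-malate by gavage at 20 mg/kg (15 mg freebase/kg, 100 µCi/kg). One rat per sex was killed by CO2 at each of 24, 72, 168 and 336 h. Carcasses were frozen in solid CO2/hexane and cut into 30 µm sagittal sections, then freeze-dried. Tissue radioactivity was quantified by whole-body autoradiography calibrated against standards by regression (LOQ 0.04–0.06 µg eq/g).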

[19] = Drug concentration in female Lister Hooded pigmented rat pituitary gland assessed as radioactivity per gram of tissue at 20 mg/kg administered as single dose via gastric gavage measured after 24 hrs by autoradiographic analysis; assay type: ADME, organism-based; design: dose 20 mg/kg, dosed compound name [14C]Sunitinib; conditions: in vivo, po; summary of the method: as §1
[20] = Drug concentration in male albino rat bone marrow assessed as radioactivity per gram of tissue at 20 mg/kg administered as single dose via gastric gavage measured after 24 hrs by autoradiographic analysis; assay type: ADME, organism-based; design: dose 20 mg/kg, dosed compound name [14C]Sunitinib; conditions: in vivo, po
[21] = Drug concentration in female albino rat uterus assessed as radioactivity per gram of tissue at 20 mg/kg administered as single dose via gastric gavage measured after 24 hrs by autoradiographic analysis; assay type: ADME, organism-based; design: dose 20 mg/kg, dosed compound name [14C]Sunitinib; conditions: in vivo, po
Zone of skin = test: Drug concentration in male Lister Hooded pigmented rat abdomen skin assessed as radioactivity per gram of tissue at 20 mg/kg administered as single dose via gastric gavage measured after 24 hrs by autoradiographic analysis; assay type: ADME, organism-based; design: dose 20 mg/kg, dosed compound name [14C]Sunitinib; conditions: in vivo, po
[22] = Drug concentration in male albino rat uveal tract assessed as radioactivity per gram of tissue at 20 mg/kg administered as single dose via gastric gavage measured after 3 hrs by autoradiographic analysis; assay type: ADME, organism-based; design: dose 20 mg/kg, dosed compound name [14C]Sunitinib; conditions: in vivo, po
[23] = Drug concentration in male Lister Hooded pigmented rat bladder assessed as radioactivity per gram of tissue at 20 mg/kg administered as single dose via gastric gavage measured after 168 hrs by autoradiographic analysis; assay type: ADME, organism-based, Urinary bladder; design: dose 20 mg/kg, dosed compound name [14C]Sunitinib; conditions: in vivo, po
Liver [24] = test: Drug concentration in female albino rat liver assessed as radioactivity per gram of tissue at 20 mg/kg administered as single dose via gastric gavage measured after 3 hrs by autoradiographic analysis; assay type: ADME, organism-based; design: dose 20 mg/kg, dosed compound name [14C]Sunitinib; conditions: in vivo, po; summary of the method: as §2

CCN(CC)CCNC(=O)c1c(C)[nH]c(/[14CH]=C2\C(=O)Nc3ccc(F)cc32)c1C.O=C(O)C[C@H](O)C(=O)O
Radiolabel recovery (Blood [1]): 0.84 ugequiv
Radiolabel recovery (Blood [2]): 0.14 ugequiv
Radiolabel recovery (Liver [3]): 0.24 ugequiv
Radiolabel recovery (Adrenal [4]): 4.3 ugequiv
Radiolabel recovery (Spleen): 27.96 ugequiv
Radiolabel recovery [5]: 18.79 ugequiv
Radiolabel recovery [6]: 0.13 ugequiv
Radiolabel recovery [7]: 2.8 ugequiv
Radiolabel recovery [8]: 11.26 ugequiv
Radiolabel recovery (Large intestine): 1.5 ugequiv
Radiolabel recovery (Adrenal [9]): 0.66 ugequiv
Radiolabel recovery (Harderian gland): 14.12 ugequiv
Radiolabel recovery [10]: 0.25 ugequiv
Radiolabel recovery [11]: 0.24 ugequiv
Radiolabel recovery [12]: 7.71 ugequiv
Radiolabel recovery (Liver [13]): 10.7 ugequiv
Radiolabel recovery (Homo sapiens): 77%
Tmax (Rattus norvegicus): 6 h
Radiolabel recovery [14]: 2.3 ugequiv
Radiolabel recovery [15]: 0.24 ugequiv
Radiolabel recovery [16]: 7.84 ugequiv
Radiolabel recovery [17]: 0.79 ugequiv
Radiolabel recovery (Adrenal [18]): 3.59 ugequiv
Radiolabel recovery [19]: 2.87 ugequiv
Radiolabel recovery [20]: 0.38 ugequiv
Radiolabel recovery [21]: 0.96 ugequiv
Radiolabel recovery (Zone of skin): 5.57 ugequiv
Radiolabel recovery [22]: 2.63 ugequiv
Radiolabel recovery [23]: 0.06 ugequiv
Radiolabel recovery (Liver [24]): 19.89 ugequiv
